Experiments:
Type in all cases: ADME
[1] = Influence of Catalase (100 ug/mL) on the transition metal [Fe2+] (100 uM) ion mediated autoxidation.
Procedure, shortened: (§1)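 5,7-Dihydroxytryptamine (1.0 mM, 3.0 mL) in pH 7.4 phosphate buffer (ionic strength 0.1) at 37 °C. Runs contained 10 μM Cu2+ (as CuSO4) or 100 μM Fe2+, Fe3+ or Mn2+, alone or with catalase (100 μg/mL) or SOD (333 units/mL). The initial O2 uptake rate was measured by Clark-type oxygen electrode. Values are mean (n ≥ 2) ± SD.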

[2] = Influence of Catalase (100 ug/mL) on the transition metal [Fe3+] (100 uM) ion mediated autoxidation.; procedure, shortened: as §1
[3] = Effect of complexing agent DTPA (0.5 uM) on the initial rate of oxygen consumption during the autooxidation
Procedure, shortened: (§2)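 5,7-Dihydroxytryptamine (1.0 mM) in 3.0 mL air-saturated pH 7.4 phosphate buffer (ionic strength 0.1), 37 °C, with metal ion and/or chelator (DTPA or EDTA) added; Cu2+ supplied as CuSO4. The initial O2 consumption rate (nmol O2/min) was read with a Clark-type oxygen electrode. Values are mean (n ≥ 2) ± SD.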

[4] = Effect of complexing agent DTPA (10 uM) on the initial rate of oxygen consumption during the autooxidation; procedure, shortened: as §2
[5] = Influence of superoxide dismutase SOD (333 units/mL) on the transition metal Cu2+ (10 uM) ion mediated autoxidation.; procedure, shortened: as §1
[6] = Influence of superoxide dismutase SOD (333 units/mL) on the transition metal [Fe3+] (100 uM) ion mediated autoxidation.; procedure, shortened: as §1
[7] = Influence of superoxide dismutase SOD (333 units/mL) on the transition metal Mn2+ (100 uM) ion mediated autoxidation.; procedure, shortened: as §1
[8] = Influence of tyrosinase enzyme (18 units/mL) on the initial rate of oxygen consumption at a pH of 7.4.; conditions: pH 7.4
Procedure, shortened: (§3)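 5,7-Dihydroxytryptamine (1.0 mM) in 3.0 mL air-saturated phosphate buffer (ionic strength 0.1) at the stated pH, with bovine ceruloplasmin or mushroom tyrosinase at the listed units/mL. Initial O2 consumption (nmol O2/min) was recorded with a Clark-type oxygen electrode.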

[9] = Influence of tyrosinase enzyme (36 units/mL) on the initial rate of oxygen consumption at a pH of 7.4.; conditions: pH 7.4; procedure, shortened: as §3
[10] = Influence of tyrosinase enzyme (4.5 units/mL) on the initial rate of oxygen consumption at a pH of 7.4.; conditions: pH 7.4; procedure, shortened: as §3
[11] = Influence of tyrosinase enzyme (9 units/mL) on the initial rate of oxygen consumption at a pH of 7.4.; conditions: pH 7.4; procedure, shortened: as §3
[12] = Initial rate of oxygen consumption during the autooxidation of the compound.; procedure, shortened: as §2
[13] = Effect of transition metal ion and complexing agent Cu2+ (10 uM) +DTPA (1 uM) on the initial rate of oxygen consumption during the autooxidation; procedure, shortened: as §2
[14] = Effect of transition metal ion and complexing agent Cu2+ (10 uM) +EDTA (1 uM) on the initial rate of oxygen consumption during the autooxidation; procedure, shortened: as §2
[15] = Effect of transition metal ion and complexing agent [Fe2+] (100 uM) +DTPA (10 uM) on the initial rate of oxygen consumption during the autooxidation; procedure, shortened: as §2
[16] = Effect of transition metal ion and complexing agent [Fe2+] (100 uM) +EDTA (10 uM) on the initial rate of oxygen consumption during the autooxidation; procedure, shortened: as §2
[17] = Effect of transition metal ion and complexing agent [Fe3+] (100 uM) +DTPA (10 uM) on the initial rate of oxygen consumption during the autooxidation; procedure, shortened: as §2
[18] = Effect of transition metal ion and complexing agent [Fe3+] (100 uM) +EDTA (10 uM) on the initial rate of oxygen consumption during the autooxidation; procedure, shortened: as §2
[19] = Effect of transition metal ion and complexing agent Mn2+ (100 uM) +DTPA (10 uM) on the initial rate of oxygen consumption during the autooxidation; procedure, shortened: as §2
[20] = Effect of transition metal ion and complexing agent Mn2+ (100 uM) +EDTA (10 uM) on the initial rate of oxygen consumption during the autooxidation; procedure, shortened: as §2
[21] = Influence of Catalase (100 ug/mL) on the transition metal Cu2+ (10 uM) ion mediated autoxidation.; procedure, shortened: as §1
[22] = Effect of complexing agent DTPA (1 uM) on the initial rate of oxygen consumption during the autooxidation; procedure, shortened: as §2
[23] = Effect of complexing agent EDTA (1 uM) on the initial rate of oxygen consumption during the autooxidation; procedure, shortened: as §2
[24] = Effect of transition metal ion Cu2+ (10 uM) on the initial rate of oxygen consumption during the autooxidation; procedure, shortened: as §2
[25] = Effect of transition metal ion Cu2+ (1 uM) on the initial rate of oxygen consumption during the autooxidation; procedure, shortened: as §2
[26] = Effect of transition metal ion Cu2+ (20 uM) on the initial rate of oxygen consumption during the autooxidation; procedure, shortened: as §2
[27] = Effect of transition metal ion Cu2+ (40 uM) on the initial rate of oxygen consumption during the autooxidation; procedure, shortened: as §2
[28] = Effect of transition metal ion [Fe2+] (100 uM) on the initial rate of oxygen consumption during the autooxidation; procedure, shortened: as §2
[29] = Effect of transition metal ion [Fe2+] (10 uM) on the initial rate of oxygen consumption during the autooxidation; procedure, shortened: as §2
[30] = Effect of transition metal ion [Fe2+] (200 uM) on the initial rate of oxygen consumption during the autooxidation; procedure, shortened: as §2
[31] = Effect of transition metal ion [Fe2+] (50 uM) on the initial rate of oxygen consumption during the autooxidation; procedure, shortened: as §2
[32] = Effect of transition metal ion [Fe3+] (100 uM) on the initial rate of oxygen consumption during the autooxidation; procedure, shortened: as §2
[33] = Effect of transition metal ion [Fe3+] (10 uM) on the initial rate of oxygen consumption during the autooxidation; procedure, shortened: as §2
[34] = Effect of transition metal ion [Fe3+] (200 uM) on the initial rate of oxygen consumption during the autooxidation; procedure, shortened: as §2
[35] = Effect of transition metal ion [Fe3+] (50 uM) on the initial rate of oxygen consumption during the autooxidation; procedure, shortened: as §2
[36] = Effect of transition metal ion Mn2+ (100 uM) on the initial rate of oxygen consumption during the autooxidation; procedure, shortened: as §2
[37] = Effect of transition metal ion Mn2+ (10 uM) on the initial rate of oxygen consumption during the autooxidation; procedure, shortened: as §2
[38] = Effect of transition metal ion Mn2+ (50 uM) on the initial rate of oxygen consumption during the autooxidation; procedure, shortened: as §2
[39] = Influence of Catalase (100 ug/mL) on the transition metal Mn2+ (100 uM) ion mediated autoxidation.; procedure, shortened: as §1
[40] = Influence of ceruplasmin enzyme (10.5 units/mL) on the initial rate of oxygen consumption at a pH of 6.4.; conditions: pH 6.4; procedure, shortened: as §3
[41] = Influence of ceruplasmin enzyme (10.5 units/mL) on the initial rate of oxygen consumption at a pH of 7.4.; conditions: pH 7.4; procedure, shortened: as §3
[42] = Influence of ceruplasmin enzyme (21.0 units/mL) on the initial rate of oxygen consumption at a pH of 7.4.; conditions: pH 7.4; procedure, shortened: as §3
[43] = Influence of ceruplasmin enzyme (42.0 units/mL) on the initial rate of oxygen consumption at a pH of 7.4.; conditions: pH 7.4; procedure, shortened: as §3
[44] = Influence of peroxidase enzyme (10 units/mL) on the initial rate of oxygen consumption at a pH of 7.4.; conditions: pH 7.4
Procedure, shortened: (§4)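 Substrate 5,7-dihydroxytryptamine, 1.0 mM, in 3.0 mL air-saturated pH 7.4 phosphate buffer (ionic strength 0.1). Peroxidase was added at the listed units/mL, either with 1.0 mM H2O2 or with no H2O2. The initial O2 consumption rate was measured with a Clark-type oxygen electrode.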

[45] = Influence of peroxidase enzyme (15 units/mL) on the initial rate of oxygen consumption at a pH of 7.4.; conditions: pH 7.4; procedure, shortened: as §4
[46] = Influence of peroxidase enzyme (5 units/mL) on the initial rate of oxygen consumption at a pH of 7.4.; conditions: pH 7.4; procedure, shortened: as §4
[47] = Influence of superoxide dismutase SOD (333 units/mL) on the transition metal [Fe2+] (100 uM) ion mediated autoxidation.; procedure, shortened: as §1

NCCc1c[nH]c2c(O)cc(O)cc12
Rate of O2 consumption [1]: 328 nM/min | Rate of O2 consumption [2]: 51 nM/min | Rate of O2 consumption [3]: 24 nM/min | Rate of O2 consumption [4]: 23.6 nM/min | Rate of O2 consumption [5]: 1583 nM/min | Rate of O2 consumption [6]: 48.5 nM/min | Rate of O2 consumption [7]: 81.2 nM/min | Rate of O2 consumption [8]: 192 nM/min | Rate of O2 consumption [9]: 304 nM/min | Rate of O2 consumption [10]: 85 nM/min | Rate of O2 consumption [11]: 126 nM/min | Rate of O2 consumption [12]: 34.1 nM/min | Rate of O2 consumption [13]: 32.1 nM/min | Rate of O2 consumption [14]: 45.6 nM/min | Rate of O2 consumption [15]: 58 nM/min | Rate of O2 consumption [16]: 712 nM/min | Rate of O2 consumption [17]: 39.2 nM/min | Rate of O2 consumption [18]: 97 nM/min | Rate of O2 consumption [19]: 36.7 nM/min | Rate of O2 consumption [20]: 51.3 nM/min | Rate of O2 consumption [21]: 1524 nM/min | Rate of O2 consumption [22]: 24.2 nM/min | Rate of O2 consumption [23]: 39.6 nM/min | Rate of O2 consumption [24]: 1490 nM/min | Rate of O2 consumption [25]: 638 nM/min | Rate of O2 consumption [26]: 2244 nM/min | Rate of O2 consumption [27]: 2367 nM/min | Rate of O2 consumption [28]: 628 nM/min | Rate of O2 consumption [29]: 252 nM/min | Rate of O2 consumption [30]: 801 nM/min | Rate of O2 consumption [31]: 483 nM/min | Rate of O2 consumption [32]: 86 nM/min | Rate of O2 consumption [33]: 50 nM/min | Rate of O2 consumption [34]: 125 nM/min | Rate of O2 consumption [35]: 68 nM/min | Rate of O2 consumption [36]: 87 nM/min | Rate of O2 consumption [37]: 61 nM/min | Rate of O2 consumption [38]: 70 nM/min | Rate of O2 consumption [39]: 54.5 nM/min | Rate of O2 consumption [40]: 453 nM/min | Rate of O2 consumption [41]: 71.4 nM/min | Rate of O2 consumption [42]: 129 nM/min | Rate of O2 consumption [43]: 240 nM/min | Rate of O2 consumption [44]: 89 nM/min | Rate of O2 consumption [45]: 102 nM/min | Rate of O2 consumption [46]: 79 nM/min | Rate of O2 consumption [47]: 645 nM/min

Reference: ChEMBL document CHEMBL1126238, “Chemical and enzyme-mediated oxidation of the serotonergic neurotoxin 5,7-dihydroxytryptamine: mechanistic insights” (J Med Chem, 1992)
